Assay results from ChEMBL document CHEMBL1133704, “Synthesis, biodistribution, and primate imaging of fluorine-18 labeled 2beta-carbo-1'-fluoro-2-propoxy-3beta-(4-chlorophenyl)tr opanes. Ligands for the imaging of dopamine transporters by positron emission tomography” (J Med Chem, 2000).

Columns and labels:
Rattus norvegicus [1] = test: Distribution of Radioactivity (percent injected dose per gram of tissue) in rest rat of brain after 30 min of iv administration; value ranges from 0.85-1.21; type: ADME, organism-based; settings: in vivo, 0.5 h
Summary of the method: (§1)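 Male Sprague-Dawley rats (225-300 g) under ketamine received a tail-vein dose of 50 µCi of [18F]-labeled tropane in 0.2 mL 13% EtOH/0.9% NaCl. At 5, 30, 60 or 120 min, cortex, striatum and cerebellum were dissected into tared tubes, weighed and γ-counted. "Rest of brain" was also counted. %dose/g was calculated against the diluted injected dose. Values are mean and range for three or four rats.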

Rattus norvegicus [2] = test: Distribution of Radioactivity (percent injected dose per gram of tissue) in rest rat of brain after 5 min of iv administration; value ranges from 1.19-1.53; type: ADME, organism-based; settings: in vivo; summary of the method: as §1
Rattus norvegicus [3] = test: Distribution of Radioactivity (percent injected dose per gram of tissue) in rest rat of brain after 60 min of iv administration; value ranges from 0.36-0.52; type: ADME, organism-based; settings: in vivo, 1 h; summary of the method: as §1
Rattus norvegicus [4] = test: Distribution of Radioactivity (percent injected dose per gram of tissue)in Rat striatum after 30 min of iv administration; value ranges from 3.57-6.08; type: ADME, organism-based; settings: in vivo, 0.5 h; summary of the method: as §1
Rattus norvegicus [5] = test: Distribution of Radioactivity (percent injected dose per gram of tissue) in rest rat of brain after 120 min of iv administration; value ranges from 0.22-0.33; type: ADME, organism-based; settings: in vivo, 2 h; summary of the method: as §1
Rattus norvegicus [6] = test: Distribution of Radioactivity (percent injected dose per gram of tissue) in Rat brain cerebellum after 5 min of iv administration; value ranges from 1.26-1.62; type: ADME, organism-based; settings: in vivo; summary of the method: as §1
Rattus norvegicus [7] = test: Distribution of Radioactivity (percent injected dose per gram of tissue) in Rat brain cerebellum after 60 min of iv administration; value ranges from 0.32-0.48; type: ADME, organism-based; settings: in vivo, 1 h; summary of the method: as §1
Rattus norvegicus [8] = test: Distribution of Radioactivity (percent injected dose per gram of tissue) in Rat brain cortex after 120 min of iv administration; value ranges from 0.22-0.33; type: ADME, organism-based; settings: in vivo, 2 h; summary of the method: as §1
Rattus norvegicus [9] = test: Distribution of Radioactivity (percent injected dose per gram of tissue) in Rat brain cortex after 60 min of iv administration; value ranges from 0.51-1.09; type: ADME, organism-based; settings: in vivo, 1 h; summary of the method: as §1
Rattus norvegicus [10] = test: Distribution of Radioactivity (percent injected dose per gram of tissue) in Rat striatum 5 min of iv administration; value ranges from 3.44-4.80.; type: ADME, organism-based; settings: in vivo; summary of the method: as §1
Rattus norvegicus [11] = test: Distribution of Radioactivity (percent injected dose per gram of tissue) in Rat striatum after 120 min of iv administration; value ranges from 1.07-1.22; type: ADME, organism-based; settings: in vivo, 2 h; summary of the method: as §1
Rattus norvegicus [12] = test: Distribution of Radioactivity (percent injected dose per gram of tissue) in Rat striatum after 60 min of iv administration; value ranges from 2.07-2.83; type: ADME, organism-based; settings: in vivo, 1 h; summary of the method: as §1
Rattus norvegicus [13] = test: Distribution of Radioactivity (percent injected dose per gram of tissue) in Rat brain cortex after 30 min of iv administration; value ranges from 2.47-3.09; type: ADME, organism-based; settings: in vivo, 0.5 h; summary of the method: as §1
Rattus norvegicus [14] = test: Distribution of Radioactivity (percent injected dose per gram of tissue) in Rat brain cortex after 5 min of iv administration; value ranges from 2.47-3.09; type: ADME, organism-based; settings: in vivo; summary of the method: as §1
Rattus norvegicus [15] = test: Distribution of Radioactivity (percent injected dose per gram of tissue) in Rat brain cerebellum after 120 min of iv administration; value ranges from 0.19-0.25; type: ADME, organism-based; settings: in vivo, 2 h; summary of the method: as §1
[16] = biological target: Sodium-dependent dopamine transporter (Homo sapiens, UniProt Q01959); test: Inhibition constant against [N-methyl-3H]WIN-35428 in murine kidney cells transfected with human dopamine transporter.; type: cell-based
Summary of the method: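 Membranes from a kidney cell line stably expressing human DAT. Buffer: 0.03 M phosphate, pH 7.4, with 0.32 M sucrose. Radioligand: [³H]WIN 35,428 at 2.0 nM final. Incubated 2 h at 4 °C with competitor at nine concentrations (10^-13 to 10^-6 M, triplicate). GF/B filtration, then scintillation counting. Ki taken from competition curves.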

[17] = biological target: Sodium-dependent dopamine transporter (Rattus norvegicus, UniProt P23977); test: Inhibition constant in rat dopamine transporter.
Summary of the method: (§2)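 Run by an outside screening program on membranes from rat striatum or cortex. Radioligand (2-12 nM) was incubated with 7-11 competitor concentrations. Radioligands: [N-methyl-³H]WIN 35,428 for DAT, [³H]citalopram for 5-HT transporter, [³H]desmethylimipramine for NE transporter. Ki values reported.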

[18] = biological target: Norepinephrine transporter (Rattus norvegicus, UniProt Q9WTR4); test: Inhibition constant in rat Norepinephrine transporter; summary of the method: as §2
[19] = biological target: Sodium-dependent serotonin transporter (Homo sapiens, UniProt P31645); test: Inhibition constant against [3H]citalopram in murine kidney cells transfected with human serotonin transporter.; type: cell-based
Summary of the method: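 Membranes from a kidney cell line stably expressing human SERT. Buffer: 50 mM Tris, 120 mM NaCl, 5 mM KCl, pH 7.9. Radioligand: [³H]citalopram at 0.5 nM final. Incubated 1 h at 22 °C with competitor at nine concentrations (10^-13 to 10^-6 M, triplicate). Filtration, then scintillation counting. Ki taken from competition curves.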

[20] = biological target: Sodium-dependent serotonin transporter (Rattus norvegicus, UniProt P31652); test: Inhibition constant in rat serotonin transporter.; summary of the method: as §2
[21] = Ratio of Distribution of Radioactivity (percent injected dose per gram of tissue) in striatum to cerebellum of brain after 5 min of iv administration; value ranges from 2.49-3.81; type: ADME, organism-based; settings: in vivo
[22] = Ratio of Distribution of Radioactivity (percent injected dose per gram of tissue) in striatum to cerebellum of brain after 60 min of iv administration; value ranges from 4.43-6.93; type: ADME, organism-based; settings: in vivo, 1 h
[23] = Ratio of Distribution of Radioactivity (percent injected dose per gram of tissue) in striatum to cerebellum of brain after 30 min of iv administration; value ranges from 3.83-4.94; type: ADME, organism-based; settings: in vivo, 0.5 h
[24] = Ratio of inhibition of 5-HT to inhibition of dopamine (5-HT/DA); ND means no data.
kidney = test: Ratio of inhibition of 5-HT to inhibition of dopamine (5-HT/DA) in murine kidney cells transfected with human serotonin transporter.; type: cell-based
[25] = Ratio of Distribution of Radioactivity (percent injected dose per gram of tissue) in striatum to cortex of brain after 60 min of iv administration; value ranges from 2.59-4.06; type: ADME, organism-based; settings: in vivo, 1 h
[26] = Ratio of Distribution of Radioactivity (percent injected dose per gram of tissue) in striatum to cerebellum of brain after 120 min of iv administration; value ranges from 4.64-6.14; type: ADME, organism-based; settings: in vivo, 2 h
[27] = Ratio of Distribution of Radioactivity (percent injected dose per gram of tissue) in striatum to cortex of brain after 120 min of iv administration; value ranges from 2.61-3.24; type: ADME, organism-based; settings: in vivo, 2 h
[28] = Ratio of Distribution of Radioactivity (percent injected dose per gram of tissue) in striatum to cortex of brain after 5 min of iv administration; value ranges from 1.32-1.94; type: ADME, organism-based; settings: in vivo
Rattus norvegicus [29] = test: Distribution of Radioactivity (percent injected dose per gram of tissue) in Rat brain cerebellum after 30 min of iv administration; value ranges from 0.75-1.23; type: ADME, organism-based; settings: in vivo, 0.5 h; summary of the method: as §1
[30] = Ratio of Distribution of Radioactivity (percent injected dose per gram of tissue) in striatum to cortex of brain after 30 min of iv administration; value ranges from 1.67-2.85; type: ADME, organism-based; settings: in vivo, 0.5 h

Sequence of Sodium-dependent dopamine transporter (Homo sapiens, UniProt Q01959) (Q01959 whole entry): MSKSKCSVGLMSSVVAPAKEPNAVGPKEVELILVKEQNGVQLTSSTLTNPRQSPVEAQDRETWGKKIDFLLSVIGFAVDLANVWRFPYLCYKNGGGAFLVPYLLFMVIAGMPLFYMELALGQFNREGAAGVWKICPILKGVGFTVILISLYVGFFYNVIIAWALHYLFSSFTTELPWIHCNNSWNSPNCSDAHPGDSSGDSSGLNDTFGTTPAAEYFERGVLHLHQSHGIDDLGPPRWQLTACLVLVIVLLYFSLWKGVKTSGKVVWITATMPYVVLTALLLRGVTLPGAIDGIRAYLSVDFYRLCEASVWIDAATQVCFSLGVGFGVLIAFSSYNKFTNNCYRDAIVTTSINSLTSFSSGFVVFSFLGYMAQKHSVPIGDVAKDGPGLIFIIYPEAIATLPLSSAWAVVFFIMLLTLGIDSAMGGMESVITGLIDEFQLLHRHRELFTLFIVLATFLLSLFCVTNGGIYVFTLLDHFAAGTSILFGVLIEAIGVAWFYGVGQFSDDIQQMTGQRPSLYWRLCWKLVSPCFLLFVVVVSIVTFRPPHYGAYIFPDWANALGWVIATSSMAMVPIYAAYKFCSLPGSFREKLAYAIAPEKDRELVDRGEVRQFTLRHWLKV
Sequence of Norepinephrine transporter (Q9WTR4 whole entry): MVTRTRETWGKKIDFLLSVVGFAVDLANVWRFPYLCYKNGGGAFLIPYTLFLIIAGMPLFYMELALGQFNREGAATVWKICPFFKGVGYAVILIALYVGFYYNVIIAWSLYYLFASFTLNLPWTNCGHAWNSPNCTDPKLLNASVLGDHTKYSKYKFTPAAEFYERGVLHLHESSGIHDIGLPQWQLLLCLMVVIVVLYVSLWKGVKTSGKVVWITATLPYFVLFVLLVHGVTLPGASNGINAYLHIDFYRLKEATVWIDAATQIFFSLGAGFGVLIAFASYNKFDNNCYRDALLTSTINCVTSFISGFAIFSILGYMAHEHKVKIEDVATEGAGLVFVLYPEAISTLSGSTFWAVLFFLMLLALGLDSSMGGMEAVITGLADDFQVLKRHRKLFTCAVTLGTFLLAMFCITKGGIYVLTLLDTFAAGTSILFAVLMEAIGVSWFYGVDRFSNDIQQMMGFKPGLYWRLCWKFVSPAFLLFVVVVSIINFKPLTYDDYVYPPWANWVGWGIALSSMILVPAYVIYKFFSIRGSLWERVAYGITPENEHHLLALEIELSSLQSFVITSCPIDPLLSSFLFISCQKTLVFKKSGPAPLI
Sequence of Sodium-dependent dopamine transporter (Rattus norvegicus, UniProt P23977) (P23977 whole entry): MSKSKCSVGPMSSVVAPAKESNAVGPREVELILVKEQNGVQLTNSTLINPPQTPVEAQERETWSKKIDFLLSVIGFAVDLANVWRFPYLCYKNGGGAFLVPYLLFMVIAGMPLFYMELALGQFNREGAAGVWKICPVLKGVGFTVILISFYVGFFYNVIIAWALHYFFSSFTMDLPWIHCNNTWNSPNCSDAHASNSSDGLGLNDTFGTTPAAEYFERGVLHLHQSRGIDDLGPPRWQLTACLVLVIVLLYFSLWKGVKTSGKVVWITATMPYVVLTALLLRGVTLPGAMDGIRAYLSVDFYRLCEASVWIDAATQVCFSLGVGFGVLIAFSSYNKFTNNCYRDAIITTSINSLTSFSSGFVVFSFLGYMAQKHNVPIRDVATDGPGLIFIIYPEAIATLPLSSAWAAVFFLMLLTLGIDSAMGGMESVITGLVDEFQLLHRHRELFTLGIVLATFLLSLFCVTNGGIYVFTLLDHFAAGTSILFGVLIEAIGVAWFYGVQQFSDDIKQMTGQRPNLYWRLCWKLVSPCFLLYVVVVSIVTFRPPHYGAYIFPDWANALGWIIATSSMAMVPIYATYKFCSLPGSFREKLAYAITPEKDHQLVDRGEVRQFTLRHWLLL
Sequence of Sodium-dependent serotonin transporter (Homo sapiens, UniProt P31645) (P31645 whole entry): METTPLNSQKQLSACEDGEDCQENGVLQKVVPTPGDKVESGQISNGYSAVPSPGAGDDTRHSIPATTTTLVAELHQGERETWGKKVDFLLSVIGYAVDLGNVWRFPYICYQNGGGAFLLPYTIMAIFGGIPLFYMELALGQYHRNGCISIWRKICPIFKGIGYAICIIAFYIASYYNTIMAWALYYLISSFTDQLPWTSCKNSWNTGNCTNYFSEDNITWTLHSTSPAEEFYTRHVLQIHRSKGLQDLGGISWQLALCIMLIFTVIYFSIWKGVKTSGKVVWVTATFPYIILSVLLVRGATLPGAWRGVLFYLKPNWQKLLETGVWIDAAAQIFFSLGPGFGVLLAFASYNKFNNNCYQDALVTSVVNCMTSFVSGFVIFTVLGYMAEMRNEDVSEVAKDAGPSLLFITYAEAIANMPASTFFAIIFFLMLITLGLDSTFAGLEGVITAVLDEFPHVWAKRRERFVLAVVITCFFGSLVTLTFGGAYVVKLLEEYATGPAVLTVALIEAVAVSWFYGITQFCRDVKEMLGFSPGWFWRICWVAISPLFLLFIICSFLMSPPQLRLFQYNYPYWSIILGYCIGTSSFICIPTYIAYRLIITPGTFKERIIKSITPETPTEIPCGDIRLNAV
Sequence of Sodium-dependent serotonin transporter (Rattus norvegicus, UniProt P31652) (P31652 whole entry): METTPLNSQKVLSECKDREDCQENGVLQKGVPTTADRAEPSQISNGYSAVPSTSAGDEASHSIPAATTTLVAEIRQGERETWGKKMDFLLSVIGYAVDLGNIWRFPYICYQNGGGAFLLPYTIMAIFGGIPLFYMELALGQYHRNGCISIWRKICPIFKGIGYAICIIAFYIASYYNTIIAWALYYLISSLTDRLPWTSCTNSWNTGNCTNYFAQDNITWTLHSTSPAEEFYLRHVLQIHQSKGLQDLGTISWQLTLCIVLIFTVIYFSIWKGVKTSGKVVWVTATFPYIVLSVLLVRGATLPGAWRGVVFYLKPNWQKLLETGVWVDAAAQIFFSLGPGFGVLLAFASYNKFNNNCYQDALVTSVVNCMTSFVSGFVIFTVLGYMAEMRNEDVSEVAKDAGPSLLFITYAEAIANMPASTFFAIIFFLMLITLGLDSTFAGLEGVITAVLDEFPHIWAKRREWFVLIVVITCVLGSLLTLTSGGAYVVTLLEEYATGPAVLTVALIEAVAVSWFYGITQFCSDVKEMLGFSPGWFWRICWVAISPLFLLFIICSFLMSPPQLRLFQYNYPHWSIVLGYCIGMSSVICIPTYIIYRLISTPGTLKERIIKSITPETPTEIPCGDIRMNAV

C[C@H](CF)OC(=O)C1C(c2ccc(Cl)cc2)CC2CCC1N2C (stereo partly drawn)
Biodistribution (Rattus norvegicus [1]): 1.03% | Biodistribution (Rattus norvegicus [2]): 1.36% | Biodistribution (Rattus norvegicus [3]): 0.45% | Biodistribution (Rattus norvegicus [4]): 4.5% | Biodistribution (Rattus norvegicus [5]): 0.27% | Biodistribution (Rattus norvegicus [6]): 1.42% | Biodistribution (Rattus norvegicus [7]): 0.38% | Biodistribution (Rattus norvegicus [8]): 0.4% | Biodistribution (Rattus norvegicus [9]): 0.77% | Biodistribution (Rattus norvegicus [10]): 3.97% | Biodistribution (Rattus norvegicus [11]): 1.2% | Biodistribution (Rattus norvegicus [12]): 2.28% | Biodistribution (Rattus norvegicus [13]): 2.04% | Biodistribution (Rattus norvegicus [14]): 2.76% | Biodistribution (Rattus norvegicus [15]): 0.22% | Ki [16]: 3.2 nM | Ki [17]: 14.7 nM | Ki [18]: 498 nM | Ki [19]: 64 nM | Ki [20]: 133 nM | S/Cereb Ratio [21]: 2.79 | S/Cereb Ratio [22]: 6 | S/Cereb Ratio [23]: 4.55 | Ratio [24]: 9 | Ratio (kidney): 20 | S/CX Ratio [25]: 2.96 | S/Cereb Ratio [26]: 5.45 | S/CX Ratio [27]: 3 | S/CX Ratio [28]: 1.44 | Biodistribution (Rattus norvegicus [29]): 0.99% | S/CX Ratio [30]: 2.21

C[C@@H](CF)OC(=O)C1C(c2ccc(Cl)cc2)CC2CCC1N2C (stereo partly drawn)
Ki [16]: 0.67 nM | Ki [17]: 6.06 nM | Ki [18]: 690 nM | Ki [19]: 85 nM | Ki [20]: 137 nM | Ratio [24]: 23 | Ratio (kidney): 127
